Legend:
Type in all cases: functional
Amaranthus retroflexus [1] = assay: Herbicidal activity against Amaranthus retroflexus assessed as inhibition of herb growth at 1.5 kg/ha during preemergence treatment protocol; settings: pre-emergence, read-out: GI
Digitaria sanguinalis [2] = assay: Herbicidal activity against hairy Digitaria sanguinalis (hairy crabgrass) assessed as inhibition of herb growth at 1.5 kg/ha during postemergence treatment protocol; settings: post-emergence, read-out: GI
Medicago sativa [3] = assay: Herbicidal activity against Medicago sativa (alfalfa) assessed as inhibition of herb growth at 1.5 kg/ha during postemergence treatment protocol; settings: post-emergence, read-out: GI
Amaranthus retroflexus [4] = assay: Herbicidal activity against Amaranthus retroflexus assessed as inhibition of herb growth at 1.5 kg/ha during postemergence treatment protocol; settings: post-emergence, read-out: GI
Brassica napus [5] = assay: Herbicidal activity against Brassica napus (oilseed rape) assessed as inhibition of herb growth at 1.5 kg/ha during postemergence treatment protocol; settings: post-emergence, read-out: GI
Spinacia oleracea = assay: Inhibition of photosynthetic electron transport in Spinacia oleracea (spinach)isolated chloroplasts assessed as inhibition of Hill reaction
Method in brief: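 Chloroplasts from fresh spinach leaves, homogenised in ice-cold pH 7.8 buffer (0.4 M sucrose, 10 mM NaCl, 50 mM Tris-HCl), spun 3 min 120g then 5 min 1000g at 4 °C. Reaction buffer 350 mM NaCl, 10 mM Tris-HCl pH 7.8 with DCPIP; 2 min light (360 µmol m^-2 s^-1), DCPIP reduction at 620 nm. Compounds 0.01 mg/L–0.3 mg/mL in […]/water, ≥triplicate; IC50 by log-linear regression.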

Digitaria sanguinalis [6] = assay: Herbicidal activity against hairy Digitaria sanguinalis (hairy crabgrass) assessed as inhibition of herb growth at 1.5 kg/ha during preemergence treatment protocol; settings: pre-emergence, read-out: GI
Medicago sativa [7] = assay: Herbicidal activity against Medicago sativa (alfalfa) assessed as inhibition of herb growth at 1.5 kg/ha during preemergence treatment protocol; settings: pre-emergence, read-out: GI
Brassica napus [8] = assay: Herbicidal activity against Brassica napus (oilseed rape) assessed as inhibition of herb growth at 1.5 kg/ha during preemergence treatment protocol; settings: pre-emergence, read-out: GI
[9] = Spinacia oleracea, read-out: pIC50 (converted)

Structure (SMILES) | inhibition of growth at 1500 g/ha (Amaranthus retroflexus [1]) [%] | inhibition of growth at 1500 g/ha (Digitaria sanguinalis [2]) [%] | inhibition of growth at 1500 g/ha (Medicago sativa [3]) [%] | inhibition of growth at 1500 g/ha (Amaranthus retroflexus [4]) [%] | inhibition of growth at 1500 g/ha (Brassica napus [5]) [%] | IC50 (Spinacia oleracea) [ppm] | IC50 (Spinacia oleracea; [9]) [nM] | inhibition of growth at 1500 g/ha (Digitaria sanguinalis [6]) [%] | inhibition of growth at 1500 g/ha (Medicago sativa [7]) [%] | inhibition of growth at 1500 g/ha (Brassica napus [8]) [%]
CCCOc1ncc(CN/C(SC)=C(/C#N)C(=O)OCCOCC)s1 | 27 | 49.6 | 57.3 | 100 | 100 | 0.05 | 50.1 | 0 | 17.6 | 0
CCOCCOC(=O)/C(C#N)=C(\NCc1ccc(Cl)nc1)SC | 13.7 | 89.9 | 41.3 | 100 | 100 | 0.167 | 166 | 18.6 | 1.5 | 68.9
CCOCCOC(=O)/C(C#N)=C(\NCc1cnc(OCC(F)(F)F)s1)SC | 43.2 | 47.2 | 60.9 | 98.7 | 100 | 0.055 | 55 | 8.9 | 1.7 | 65.4
CCOCCOC(=O)/C(C#N)=C(\NCc1cnc(Cl)s1)C(C)C | 67.6 | 45.6 | 37.1 | 100 | 100 | 0.161 | 162 | 28.7 | 15.7 | 70.3
CCOCCOC(=O)/C(C#N)=C(\NCC1CCOC1)C(C)C (stereo not given) | 12.6 | 57.6 | 41.3 | 37.8 | 88.2 | 41.4 | 41700 | 0 | 2.3 | 0
CCOCCOC(=O)/C(C#N)=C(\NCc1ccc(OCC)nn1)C(C)C | 54 | 57.6 | 50.7 | 70.2 | 100 | – | – | 26.7 | 0 | 44.9
CCOCCOC(=O)/C(C#N)=C(\NCC1CCCO1)C(C)C (stereo not given) | 3.2 | 100 | 60.5 | 100 | 97.2 | 6.874 | 6920 | 40 | 20.3 | 80
CCOCCOC(=O)/C(C#N)=C(\NCc1cnc(Br)s1)SC | 29.7 | 36 | 26.8 | 88 | 100 | 0.102 | 102 | 8.9 | 8.2 | 28.7
CCOCCOC(=O)/C(C#N)=C(\NCc1ccc(Cl)cc1)C(C)C | 40.5 | 46.4 | 68.9 | 100 | 100 | 0.043 | 42.7 | 12.9 | 0 | 4.4
CCOCCOC(=O)/C(C#N)=C(\NCc1cnc(OC(C)C)s1)SC | 40.5 | 54.4 | 53.6 | 100 | 100 | 0.07 | 70.8 | 14.8 | 4.5 | 26
CCOCCOC(=O)/C(C#N)=C(\NCc1cnc(OC)nc1)SC | 58.1 | 2.2 | 45.1 | 15.5 | 28.8 | 3.79 | 3800 | 26 | 42.8 | 42.4
CCOCCOC(=O)/C(C#N)=C(\NCc1ccc(N(C)C)nc1)C(C)C | 75.7 | 88 | 58.3 | 100 | 100 | 0.086 | 85.1 | 52.5 | 27.9 | 29.3
CCOCCOC(=O)/C(C#N)=C(\NCc1cnc(OCC)s1)SC | 43.2 | 51.2 | 62.6 | 100 | 100 | 0.115 | 115 | 44.6 | 14.8 | 23.3
CCOCCOC(=O)/C(C#N)=C(\NCc1ccc(Cl)nn1)C(C)C | 27 | 48 | 31.4 | 91.6 | 100 | 4.3 | 4270 | 10.9 | 4.5 | 59.5
CCOCCOC(=O)/C(C#N)=C(\NCc1cnc(OCC(F)(F)F)s1)C(C)C | 51 | 95.2 | 53.3 | 100 | 100 | 0.074 | 74.1 | 34.6 | 0 | 71.9
CCOCCOC(=O)/C(C#N)=C(\NCc1ccc(N2CCOCC2)nn1)SC | 13.5 | 2.4 | 32.8 | 24 | 18.1 | – | – | 6.9 | 10.1 | 10.9
CCOCCOC(=O)/C(C#N)=C(\NCc1ccc(Cl)cc1)SC | 59.4 | 31.2 | 12.9 | 100 | 100 | 0.026 | 25.7 | 24.8 | 0 | 24.9
CCOCCOC(=O)/C(C#N)=C(\NCc1cnc(OC(C)C)s1)C(C)C | 100 | 60.8 | 43.4 | 100 | 100 | 0.076 | 75.9 | 6.9 | 1.7 | 51.4
CCOCCOC(=O)/C(C#N)=C(\NCc1cnc(OCC)nc1)SC | 15.9 | 8.7 | 40.8 | 26.4 | 16.1 | 1.45 | 1070 | 12.5 | 31.1 | 0
CCOCCOC(=O)/C(C#N)=C(/CC)NCc1cnc(OC)nc1 | 34.6 | 2.2 | 26 | 20.7 | 63.7 | – | – | 36 | 29.4 | 51.5
CCOCCOC(=O)/C(C#N)=C(\NCc1ccc(Br)nc1)C(C)C | 48.6 | 42.4 | 32.1 | 97.8 | 100 | 0.099 | 100 | 16.8 | 0 | 68.7
CCOCCOC(=O)/C(C#N)=C(\NCc1cnc(OC)nc1)C(C)C | 22.2 | 52.2 | 74 | 3.4 | 19.4 | – | – | 46.2 | 57.1 | 0
CCOCCOC(=O)/C(C#N)=C(\NCc1ccc(N2CCOCC2)nn1)C(C)C | 5.4 | 13.6 | 15.2 | 19.1 | 85.4 | – | – | 22.8 | 2.6 | 49.8

— ChEMBL document CHEMBL3045046, “Synthesis, herbicidal activities, and 3D-QSAR of 2-cyanoacrylates containing aromatic methylamine moieties” (J Agric Food Chem, 2008)
